Assays:
Homo sapiens [1] = organism: Homo sapiens; test: Carbohydrate in the Lipoprotein -deficient serum(LPDS) along with compound was measured in human serum; format: functional
Method in brief: (§1)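 Human serum (1.6 mL) mixed with 0.4 mL of a 10 mM glycolipid solution in PBS (2 mM final), or with PBS alone, for 10 min at room temperature. Density-gradient ultracentrifugation in KBr/NaCl then gave VLDL (d<1.006), LDL (1.006–1.063), HDL (1.063–1.210) and LPDS (d>1.210 g/mL) fractions. Each fraction was dialyzed against PBS and assayed for cholesterol and carbohydrate, reported as total μg per fraction.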

Homo sapiens [2] = organism: Homo sapiens; test: Carbohydrate in the Total along with compound was measured in human serum; format: functional; method in brief: as §1
Homo sapiens [3] = organism: Homo sapiens; test: Carbohydrate in the high density lipoprotein (HDL) along with compound was measured in human serum; format: functional; method in brief: as §1
Homo sapiens [4] = organism: Homo sapiens; test: Carbohydrate in the low density lipoprotein (LDL) along with compound was measured in human serum; format: functional; method in brief: as §1
Homo sapiens [5] = organism: Homo sapiens; test: Cholesterol in the Lipoprotein -deficient serum(LPDS) along with compound was measured in human serum; format: functional; method in brief: as §1
Homo sapiens [6] = organism: Homo sapiens; test: Cholesterol in the Total along with compound was measured in human serum; format: functional; method in brief: as §1
Homo sapiens [7] = organism: Homo sapiens; test: Cholesterol in the high density lipoprotein (HDL) along with compound was measured in human serum; format: functional; method in brief: as §1
Homo sapiens [8] = organism: Homo sapiens; test: Cholesterol in the low density lipoprotein (LDL) along with compound was measured in human serum; format: functional; method in brief: as §1
Homo sapiens [9] = organism: Homo sapiens; test: Cholesterol in the very low density lipoprotein (VLDL) along with compound was measured in human serum; format: functional; method in brief: as §1
[10] = Ratio of carbohydrate in HDL to cholesterol level in HDL; format: functional
Method in brief: (§2)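 Same serum incubation (2 mM final, 10 min, room temperature) and density-gradient fractionation into LDL and HDL. The ratio is μg carbohydrate per μg total cholesterol in each fraction. Values in parentheses compare the ratio with the PBS-only serum lipoproteins.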

[11] = Ratio of carbohydrate in LDL to cholesterol level in LDL; format: functional; method in brief: as §2
Homo sapiens [12] = organism: Homo sapiens; test: Carbohydrate in the very low density lipoprotein (VLDL) along with compound was measured in human serum; format: functional; method in brief: as §1
Homo sapiens [13] = organism: Homo sapiens; test: Carbohydrate in the high density lipoprotein (HDL) along with compound was measured in human serum
Rattus norvegicus [14] = organism: Rattus norvegicus; test: Effects of N-acetyl-galactosamine on compound stimulated liver association of [125I]LDL measured in serum of rats; format: functional
Method in brief: (§3)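 Glycolipid mixed with [125I]LDL at 0.3 mg/mg apolipoprotein or with [125I]HDL at 1.0 mg/mg, then held 10 min at room temperature. The mixture was given intravenously at 50 μg apolipoprotein/kg to pentobarbital-anaesthetized male Wistar rats. N-acetylgalactosamine, N-acetylglucosamine (both 400 mg/kg) or PBS was preinjected 1 min before. At 5 min, TCA-precipitable serum radioactivity and liver-associated radioactivity were measured as % of dose. Mean ± SEM, 3–4 rats; Wilcoxon two-sample test.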

Rattus norvegicus [15] = organism: Rattus norvegicus; test: Effects of N-acetyl-glucosamine on compound stimulated liver association of [125I]HDL measured in liver of rats; format: functional; method in brief: as §3
Rattus norvegicus [16] = organism: Rattus norvegicus; test: Effects of N-acetyl-glucosamine on compound stimulated liver association of [125I]HDL measured in preinjcted rats; format: functional; method in brief: as §3
Rattus norvegicus [17] = organism: Rattus norvegicus; test: Effects of N-acetyl-glucosamine on compound stimulated liver association of [125I]LDL measured in liver of rats; format: functional; method in brief: as §3
Rattus norvegicus [18] = organism: Rattus norvegicus; test: Effects of N-acetyl-glucosamine on compound stimulated liver association of [125I]-LDL measured in serum of rats; format: functional; method in brief: as §3
Rattus norvegicus [19] = organism: Rattus norvegicus; test: Effects of N-acetyl-galactosamine on compound stimulated liver association of [125I]HDL measured in liver of rats; format: functional; method in brief: as §3
Rattus norvegicus [20] = organism: Rattus norvegicus; test: Effects of N-acetyl-galactosamine on compound stimulated liver association of [125I]HDL measured in serum of rats; format: functional; method in brief: as §3
Rattus norvegicus [21] = organism: Rattus norvegicus; test: Effects of N-acetyl-galactosamine on compound stimulated liver association of [125I]LDL measured in liver of rats; format: functional; method in brief: as §3
Homo sapiens [22] = organism: Homo sapiens; test: Carbohydrate in the very low density lipoprotein (VLDL) along with compound was measured in human serum

Structure (SMILES)	Carbohydrate (Homo sapiens [1])	Carbohydrate (Homo sapiens [2])	Carbohydrate (Homo sapiens [4])	Cholesterol (Homo sapiens [5])	Cholesterol (Homo sapiens [6])	Cholesterol (Homo sapiens [7])	Cholesterol (Homo sapiens [8])	Cholesterol (Homo sapiens [9])	Ratio [10]	Ratio [11]	Carbohydrate (Homo sapiens [12])	Carbohydrate (Homo sapiens [13])	also measured
CC(C)CCCC(C)C1CCC2C3CC=C4CC(OCCOCCOCCOCCOP(O)(=S)OCCOCCOCCSC5OC(CO)C(O)C(O)C5O)CCC4(C)C3CCC12C (stereo not given)	1720 µg	2730 µg	520 µg	66 µg	1947 µg	484 µg	1296 µg	101 µg	0.81	0.4	100 µg	–	Carbohydrate (Homo sapiens [3]): 390 µg
CC(C)CCCC(C)C1CCC2C3CC=C4CC(OCCOCCOCCOCCOP(O)(=S)OCCSC5OC(CO)C(O)C(O)C5O)CCC4(C)C3CCC12C (stereo not given)	1590 µg	2710 µg	580 µg	85 µg	1885 µg	500 µg	1161 µg	108 µg	0.92	0.5	80 µg	460 µg	–
CC(C)CCCC(C)C1CCC2C3CC=C4CC(OCCOCCOCCOCCOP(O)(=S)OCCO[C@@H]5O[C@H](CO)[C@H](O)[C@H](O)[C@H]5O)CCC4(C)C3CCC12C (stereo not given in full)	1710 µg	2790 µg	480 µg	70 µg	1850 µg	627 µg	1048 µg	104 µg	0.8	0.45	100 µg	500 µg	Dose (Rattus norvegicus [14]): 92.2%; Dose (Rattus norvegicus [15]): 22.2%; Dose (Rattus norvegicus [16]): 61.1%; Dose (Rattus norvegicus [17]): 61.6%; Dose (Rattus norvegicus [18]): 29.3%; Dose (Rattus norvegicus [19]): 5.8%; Dose (Rattus norvegicus [20]): 78.8%; Dose (Rattus norvegicus [21]): 5.1%; Carbohydrate (Homo sapiens [22]): 100 µg

Reference: ChEMBL document CHEMBL1125919, “Water-soluble cholesteryl-containing phosphorothioate monogalactosides: synthesis, properties, and use in lowering blood cholesterol by directing plasma lipoproteins to the liver” (1991)
